From paper PMC4832308 (Cancer, 2015)

How the values were obtained:
PC3 prostate cancer = settings: cited from earlier work
pS6RP = assay: immuno‐histochemical staining of tumor biopsies; format: in vivo, human; settings: pre‐ vs on‐treatment (days 15‐22), HCC and salivary gland tumor, 30‐mg/d cohort
How it was run: (§1)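 Optional pretreatment and on-treatment (days 15–22) tumor biopsies from 2 patients in the 30-mg/d cohort (HCC and salivary gland tumor). Paraffin-embedded sections were immunostained per antibody (pS6RP, p4EBP1, pAKT, Ki-67) or TUNEL-labelled, then scored by quantitative image analysis.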

pAKT = assay: immuno‐histochemical staining of tumor biopsies; format: in vivo, human; settings: pre‐ vs on‐treatment (days 15‐22), HCC and salivary gland tumor, 30‐mg/d cohort
How it was run: as §1

[1] = test system: non‐Hodgkin lymphoma cell lines; settings: cited from earlier work
TUNEL‐positive cells = assay: TUNEL staining of tumor biopsies; format: in vivo, human; settings: HCC and salivary gland tumor samples after treatment
How it was run: as §1

p4EBP1 = assay: immuno‐histochemical staining of tumor biopsies; format: in vivo, human; settings: HCC sample after treatment initiation
How it was run: as §1

[2] = urine pharmacokinetics in patients; settings: human, in vivo

CO[C@H]1CC[C@H](N2C(=O)CNc3ncc(-c4ccc(C(C)(C)O)nc4)nc32)CC1 [CC‐223]
single‐agent activity in xenograft model (PC3 prostate cancer): single‐agent activity
pS6RP staining in tumor biopsies (pS6RP): Significant inhibition
pAKT staining in tumor biopsies (pAKT): Significant inhibition
activity against non‐Hodgkin lymphoma cell lines [1]: active
TUNEL‐positive cells in tumor biopsies (TUNEL‐positive cells): increase
p4EBP1 in tumor biopsy (p4EBP1): inhibition
fraction excreted unchanged in urine [2]: < 0.2%
renal clearance [2]: negligible
